Measurements: ChEMBL document CHEMBL2016521, “Preparation, gram-negative antibacterial activity, and hydrolytic stability of novel siderophore-conjugated monocarbam diols” (ACS Med Chem Lett, 2011)

Experiments:
[1] = test system: Pseudomonas aeruginosa; assay: Antibacterial activity against Pseudomonas aeruginosa; assay type: functional
[2] = Fraction unbound in mouse plasma at 1 uM by LC-MS/MS analysis; assay type: ADME, cell-free
[3] = test system: Pseudomonas aeruginosa; assay: Antibacterial activity against Pseudomonas aeruginosa isolate 1091-05; assay type: functional
[4] = test system: Pseudomonas aeruginosa; assay: Antibacterial activity against imipenem-sensitive Pseudomonas aeruginosa isolate 1091-05 infected in sc dosed neutropenic-C3H/HeN mouse assessed as mouse survival administered 4 hrs post infection followed by BID dosing for two days measured on day 10; assay type: functional; conditions: isolate 1091-05, sc, read-out: PD50
[5] = test system: Acinetobacter baumannii; assay: Antibacterial activity against Acinetobacter baumannii AB-3167; assay type: functional
[6] = test system: Klebsiella pneumoniae; assay: Antibacterial activity against Klebsiella pneumoniae 1000-02; assay type: functional
[7] = test system: Pseudomonas aeruginosa; assay: Antibacterial activity against imipenem-sensitive Pseudomonas aeruginosa isolate 1091-05 infected in ip dosed SF-1 mouse assessed as survival of animal administered 0.5 and 4 hrs post infected measured on day 4; assay type: functional; conditions: isolate 1091-05, ip, read-out: PD50
[8] = test system: Citrobacter freundii; assay: Antimicrobial activity against Citrobacter freundii; assay type: functional
[9] = test system: Klebsiella aerogenes; assay: Antimicrobial activity against Enterobacter aerogenes; assay type: functional
[10] = test system: Klebsiella pneumoniae; assay: Antimicrobial activity against Klebsiella pneumoniae clinical isolate; assay type: functional
[11] = Chemical stability of the compound in phosphate buffer at pH 8 assessed as drug degradation at 1 uM after 100 hrs by HPLC analysis; assay type: physicochemical; conditions: read-out: Drug degradation
Outline: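 Hydrolytic β-lactam ring-opening was followed in aqueous buffer at pH 8.0 and 37 °C over a 100 h incubation. The read-out was percent degradation.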

[12] = Chemical stability of the compound in phosphate buffer at pH 6 at 1 uM after 24 hrs by HPLC analysis; assay type: physicochemical; conditions: pH 6, 24 h
Outline: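 Hydrolytic stability of the β-lactam ring was measured in aqueous buffer at pH 6.0 and 37 °C.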

[13] = test system: Acinetobacter sp.; assay: Antimicrobial activity against Acinetobacter sp.; assay type: functional
[14] = test system: Pseudomonas aeruginosa; assay: Antibacterial activity against Pseudomonas aeruginosa cystic fibrosis isolate; assay type: functional
[15] = test system: Pseudomonas aeruginosa; assay: Antibacterial activity against Pseudomonas aeruginosa clinical isolate; assay type: functional
[16] = test system: Stenotrophomonas maltophilia; assay: Antimicrobial activity against Stenotrophomonas maltophilia; assay type: functional
[17] = test system: Klebsiella pneumoniae; assay: Antimicrobial activity against carbapenemase-producing Klebsiella pneumoniae; assay type: functional
[18] = test system: Pseudomonas aeruginosa; assay: Antibacterial activity against metallo-beta-lactamase producing Pseudomonas aeruginosa; assay type: functional
[19] = test system: Escherichia coli; assay: Antimicrobial activity against CTX-M-positive extended spectrum beta-lactamase-producing Escherichia coli; assay type: functional
[20] = test system: Klebsiella pneumoniae; assay: Antimicrobial activity against extended spectrum beta-lactamase-producing Klebsiella pneumoniae; assay type: functional
[21] = test system: Serratia marcescens; assay: Antimicrobial activity against Serratia marcescens; assay type: functional
[22] = test system: Escherichia coli; assay: Antimicrobial activity against extended spectrum beta-lactamase-producing Escherichia coli; assay type: functional
[23] = test system: Escherichia coli; assay: Antimicrobial activity against Escherichia coli clinical isolate; assay type: functional
[24] = test system: Pseudomonas aeruginosa; assay: Antibacterial activity against low inoculum imipenem-sensitive Pseudomonas aeruginosa isolate 1091-05 infected in sc dosed neutropenic-C3H/HeN mouse assessed as mouse survival administered 4 hrs post infection followed by BID dosing for two days measured on day 10; assay type: functional; conditions: isolate 1091-05, sc, read-out: PD50

`Cn1c(-c2cc(=O)c(O)c[nH]2)nn(S(=O)(=O)[N-]C(=O)N2C[C@H](NC(=O)/C(=N\OC(C)(C)C(=O)[O-])c3csc(N)n3)C2=O)c1=O.[Na+].[Na+]` showed an MIC90 [1] of 2 µg/mL, a fraction unbound at 1 µM [2] of 0.26 and an MIC [3] of 0.5 µg/mL. It also gave an ED50 [4] of over 150 mg/kg, an MIC [5] of 1 µg/mL and an MIC [6] of 0.5 µg/mL. It also gave an ED50 [7] of 4 mg/kg.
With `CC(C)(O/N=C(\C(=O)N[C@H]1CN(C(=O)[N-]S(=O)(=O)n2nc(-c3cc(=O)c(O)c[nH]3)n(CC(F)(F)F)c2=O)C1=O)c1csc(N)n1)C(=O)[O-].[Na+].[Na+]` the MIC [3] was 0.25 µg/mL.
`CC(C)(C)CCn1c(-c2cc(=O)c(O)c[nH]2)nn(S(=O)(=O)[N-]C(=O)N2C[C@H](NC(=O)/C(=N\OC(C)(C)C(=O)[O-])c3csc(N)n3)C2=O)c1=O.[Na+].[Na+]` showed an MIC [3] of 0.5 µg/mL.
`CCN(CC)CCn1c(-c2cc(=O)c(O)c[nH]2)nn(S(=O)(=O)[N-]C(=O)N2C[C@H](NC(=O)/C(=N\OC(C)(C)C(=O)[O-])c3csc(N)n3)C2=O)c1=O.[Na+].[Na+]` gave an MIC [3] of 1 µg/mL.
With `CC(C)(O/N=C(\C(=O)N[C@H]1CN(C(=O)[N-]S(=O)(=O)n2nc(-c3cc(=O)c(O)c[nH]3)n(CCCO)c2=O)C1=O)c1csc(N)n1)C(=O)[O-].[Na+].[Na+]` the MIC [3] was 0.25 µg/mL.
Compound `CC(C)(O)Cn1c(-c2cc(=O)c(O)c[nH]2)nn(S(=O)(=O)[N-]C(=O)N2C[C@H](NC(=O)/C(=N\OC(C)(C)C(=O)[O-])c3csc(N)n3)C2=O)c1=O.[Na+].[Na+]` has an MIC [3] of 0.25 µg/mL.
With `Cc1cc(Cn2c(-c3cc(=O)c(O)c[nH]3)nn(S(=O)(=O)[N-]C(=O)N3C[C@H](NC(=O)/C(=N\OC(C)(C)C(=O)[O-])c4csc(N)n4)C3=O)c2=O)no1.[Na+].[Na+]` the MIC [3] was 2 µg/mL.
For `Cc1cc(Cn2c(-c3cc(=O)c(O)c[nH]3)nn(S(=O)(=O)[N-]C(=O)N3C[C@H](NC(=O)/C(=N\OC(C)(C)C(=O)[O-])c4csc(N)n4)C3=O)c2=O)nn1C.[Na+].[Na+]`, the MIC [3] was 8 µg/mL.
With `CC(C)(O/N=C(\C(=O)N[C@H]1CN(C(=O)[N-]S(=O)(=O)n2nc(-c3cc(=O)c(O)c[nH]3)n(C[C@@H](O)CO)c2=O)C1=O)c1csc(N)n1)C(=O)[O-].[Na+].[Na+]` the MIC90 [1] was 0.5 µg/mL, the MIC50 [8] was 0.5 µg/mL and the MIC90 [8] was 2 µg/mL. It also gave an MIC50 [9] of 0.125 µg/mL, an MIC90 [9] of 0.25 µg/mL and an MIC50 [10] of 0.5 µg/mL. The MIC90 [10] was 8 µg/mL, the fraction unbound at 1 µM [2] was 0.46 and the degraded at 100 h, 1 µM [11] was 50%. For the same compound, the MIC [3] was 0.125 µg/mL, the Stability [12] was “Stable” and the MIC50 [13] was 16 µg/mL. It also gave an MIC90 [13] of over 64 µg/mL, an ED50 [4] of 20.6 mg/kg and an MIC50 [14] of 0.125 µg/mL. For the same compound, the MIC90 [14] was 0.5 µg/mL, the MIC50 [15] was 0.125 µg/mL and the MIC90 [15] was 0.5 µg/mL. The MIC [5] was 0.5 µg/mL, the MIC50 [16] was 1 µg/mL and the MIC90 [16] was 2 µg/mL. The MIC [6] was 0.5 µg/mL, the MIC50 [17] was 0.5 µg/mL and the MIC90 [17] was 8 µg/mL. The MIC50 [18] was 0.125 µg/mL, the MIC90 [18] was 0.5 µg/mL and the MIC50 [19] was 0.25 µg/mL. For the same compound, the MIC90 [19] was 2 µg/mL, the MIC50 [20] was 0.5 µg/mL and the MIC90 [20] was 8 µg/mL. The ED50 [7] was under 1 mg/kg, the MIC50 [21] was 0.125 µg/mL and the MIC90 [21] was 0.5 µg/mL. For the same compound, the MIC50 [22] was 0.25 µg/mL, the MIC90 [22] was 2 µg/mL and the MIC50 [23] was 0.25 µg/mL. For the same compound, the MIC90 [23] was 2 µg/mL and the ED50 [24] was 6.9 mg/kg.
Work on `C[C@H](O)Cn1c(-c2cc(=O)c(O)c[nH]2)nn(S(=O)(=O)[N-]C(=O)N2C[C@H](NC(=O)/C(=N\OC(C)(C)C(=O)[O-])c3csc(N)n3)C2=O)c1=O.[Na+].[Na+]` yielded an MIC90 [1] of 1 µg/mL, an MIC [3] of 0.125 µg/mL and an ED50 [4] of 15.7 mg/kg. The MIC [5] was 1 µg/mL and the MIC [6] was 0.25 µg/mL.
